Laboratory results as given in PMC5456262 (Biochemistry, 2017).
Several values for one entry are separate records, joined by “and”; a condition that tells them apart may be missing. Equal values may be shown once.

Legend:
[1] = target: WT LacY in PL; details: cited from earlier work
[2] = target: LacY mutant 35C/245C (H35C/N245C) (Escherichia coli, UniProt P02920, H35C/N245C); test: NPG binding to mutant 35C/245C solubilized in DDM, stopped-flow Trp151→NPG FRET
[3] = target: N245C LacY (Escherichia coli, UniProt P02920, N245C); test: NPG binding to control single-Cys mutant N245C, stopped-flow; details: Figure S3
N245C LacY, sequence (P02920 whole entry N245C): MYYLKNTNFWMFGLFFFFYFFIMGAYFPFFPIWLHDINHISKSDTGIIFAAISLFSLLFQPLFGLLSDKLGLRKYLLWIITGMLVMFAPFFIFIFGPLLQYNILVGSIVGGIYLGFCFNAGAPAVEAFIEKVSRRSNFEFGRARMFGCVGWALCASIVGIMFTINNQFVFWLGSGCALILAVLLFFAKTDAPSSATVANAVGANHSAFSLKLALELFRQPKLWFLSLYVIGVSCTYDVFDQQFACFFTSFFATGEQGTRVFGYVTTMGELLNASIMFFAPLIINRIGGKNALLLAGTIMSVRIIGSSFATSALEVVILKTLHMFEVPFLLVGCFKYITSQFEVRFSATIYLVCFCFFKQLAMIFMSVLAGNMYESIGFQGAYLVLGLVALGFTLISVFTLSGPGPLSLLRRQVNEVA

[4] = target: H35C LacY (Escherichia coli, UniProt P02920, H35C); test: NPG binding to control single-Cys mutant H35C, stopped-flow; details: Figure S3
H35C LacY, sequence (P02920 whole entry H35C): as the sequence (P02920 whole entry N245C) above, with H35C, C245N counted along it

[5] = target: LacY mutant 32C/245C (I32C/N245C) reconstituted into PL (Escherichia coli, UniProt P02920, I32C/N245C); test: biochemical; assay type: binding
LacY mutant 32C/245C (I32C/N245C) reconstituted into PL, sequence (P02920 whole entry I32C/N245C): as the sequence (P02920 whole entry N245C) above, with I32C counted along it

[6] = target: I32C LacY (Escherichia coli, UniProt P02920, I32C); test: NPG binding to control single-Cys mutant I32C, stopped-flow; details: Figure S3
I32C LacY, sequence (P02920 whole entry I32C): as the sequence (P02920 whole entry N245C) above, with I32C, C245N counted along it

[7] = target: LacY mutant 32C/245C (I32C/N245C) (Escherichia coli, UniProt P02920, I32C/N245C); test: biochemical; assay type: binding
LacY mutant 32C/245C (I32C/N245C), sequence (P02920 whole entry I32C/N245C): as the sequence (P02920 whole entry N245C) above, with I32C counted along it

[8] = target: mutant 32C/245C LacY–Nb9065 complex in PL (Escherichia coli, UniProt P02920, I32C/N245C); assay type: binding
mutant 32C/245C LacY–Nb9065 complex in PL, sequence (P02920 whole entry I32C/N245C, one chain of several): as the sequence (P02920 whole entry N245C) above, with I32C counted along it

[9] = target: LacY control mutants I32C, H35C, or N245C; test: Galactoside; assay type: binding, Escherichia coli; details: range over three control mutants, presence or absence of Cu^2+
In short: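 Purified LacY single-Cys mutants were pretreated with CuSO4 (oxidizing) or 10 mM TCEP (reducing) for 10 min at room temperature, with stopped-flow final TCEP at 2 mM. Buffer was 50 mM NaPi pH 7.5, with 0.02% DDM for detergent-solubilized protein. Protein was preincubated 5 min with NPG at varied concentrations, then mixed by stopped-flow with 15 mM TDG. Trp151→NPG FRET was read at ex 295/em 340 nm, and single-exponential fits gave koff.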

[10] = DDM, Cu^2+, directly measured NPG binding rates
[11] = Kd^app calculated = Kd(1 + kr/kf), DDM, cross-linked with Cu^2+
[12] = read-out: kon from two-step conformational selection fit

LacY mutant 35C/245C (H35C/N245C), sequence (P02920 whole entry H35C/N245C): as the sequence (P02920 whole entry N245C) above, with H35C counted along it

Q: Which Kd ([1]; WT LacY in PL) does the source give for `O=[N+]([O-])c1ccc(O[C@H]2O[C@H](CO)[C@H](O)[C@H](O)[C@H]2O)cc1` [NPG, 4-nitrophenyl α-D-galactopyranoside] here?
A: 11 µM

Q: And the koff ([1]; WT LacY in PL)?
A: 111 s⁻¹

Q: What about the “kon estimated from displacement experiments” value ([1]; WT LacY reconstituted into PL) of the same molecule?
A: 10 µM⁻¹ s⁻¹

Q: What about the “kobs (sugar binding rate, independent of sugar concentration)” value ([1]; reconstituted WT LacY) of the same molecule?
A: 21 s⁻¹

Q: And the “kobs limit at high sugar concentrations” value [2, 10]?
A: 40 to 50 s⁻¹

Q: And the Kd [2, 11]?
A: 91 µM

Q: What about the kon [2, 12] of the same molecule?
A: 700000 ± 160000 M⁻¹ s⁻¹

Q: What about the “kobs (sugar binding rate measured directly)” value [3] of the same molecule?
A: 26 s⁻¹

Q: What about the “kobs (sugar binding rate measured directly)” value [4] of the same molecule?
A: 33 s⁻¹

Q: What about the Kd [5] of the same molecule?
A: 7 ± 1 µM

Q: And the “sugar binding (NPG displacement)” value ([5]; PL, cross-linked in the presence of Cu^2+, 400 μM NPG)?
A: no sugar binding

Q: And the “kobs (NPG binding rate measured directly, independent of NPG concentration)” value ([5]; PL, reducing conditions (TCEP), no Nb9065)?
A: 2.2 ± 0.4 s⁻¹ and 2 s⁻¹

Q: What about the koff ([5]; read-out: koff (displacement rate)) of the same molecule?
A: 24 ± 3 s⁻¹

Q: And the “kobs (sugar binding rate measured directly)” value [6]?
A: 20 s⁻¹

Q: What about the “kobs limit at high sugar concentrations” value [7, 10] of the same molecule?
A: 40 to 50 s⁻¹

Q: What about the “koff (rate of NPG displacement by excess TDG)” value ([7]; DDM, cross-linked in the presence of Cu^2+) of the same molecule?
A: 9.1 ± 0.9 s⁻¹

Q: What about the Kd [7, 11] of the same molecule?
A: 68 µM

Q: And the kon [7, 12]?
A: 640000 ± 120000 M⁻¹ s⁻¹

Q: And the Kd [8]?
A: 6 ± 2 µM

Q: And the kon ([8]; read-out: kon from concentration dependence of binding rates measured directly)?
A: 3.7e+06 ± 200000 M⁻¹ s⁻¹

Q: And the Kd [9]?
A: 3 to 17 µM

Q: What about the koff [9] of the same molecule?
A: 33 to 102 s⁻¹
